Sampled rows, rich in hits. Any-hit rate of the full collection: about 2.9%.
PRMT1 FP inh: inhibitors of human PRMT1 | recombinant PRMT1, activity-based probe fluorescence polarization | 1.3% of 370,000 active | AID 652257 | inhibition, % at 2.79 µM | Q99873;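 active means inhibition above about 21% made by adding two undisclosed values, limit read from the data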
TCR-CD3 inh: inhibitors of human TCR-CD3 interaction | 0.37% of 360,000 active | inhibition, % at 9.4 µM | AID 651800 | TAMRA-labeled TCR probe fluorescence, biochemical; in the data active means inhibition above about 19%;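 further: recombinant mutant TCR 2C K166C tagged with TAMRA read by polarization; 0% = receptor in buffer alone and 100% = receptor with positive control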
PAD4 FP inh: blocks human protein arginine deiminase 4; Q9UM07; recombinant PAD4, RCA probe fluorescence polarization; inhibition, % at 6.36 µM; 0.41% of 330,000 active; AID 485272;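 active means percent inhibition above a cutoff equal to the mean of all tested compounds plus 3 SD, cut at about 15% in these data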;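 further: 0% = PAD4 with RCA probe and DMSO and 100% = probe without PAD4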
ABHD4 inh: ABHD4 (mouse) inhibition, primary FP screen; purified mABHD4, FP-Rh probe fluorescence polarization; inhibition, % at 8.92 µM; 0.54% of 370,000 active;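 active means inhibition exceeding the mean over every tested compound plus 3 SD, cut at about 30% in these data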;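 further: 0% = plate median of compound wells and 100% = S159A mutant with DMSO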
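system = mouse ABHD4 enzyme, wild type | medium = HEPES pH 7.0, NaCl, Pluronic buffer | also added = FP-Rh probe | incubation = Enzyme–compound pre-incubation 45 min, then probe 60 min, both 25 °C | technique = fluorescence polarization, excitation 525 nm, emission 598 nm, BODIPY TMR filters | controls = S159A mutant high control, sample median low control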
SIAE inh: blocks human sialic acid acetylesterase | Q9HAT2 | SIAE FP-Rh probe binding, fluorescence polarization | inhibition, % at 9.66 µM | 0.69% of 370,000 active | AID 1053197;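 active means inhibition above a cutoff: mean of compounds within the control limits plus 3 SD of those, cut at about 17% in these data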;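 further: 0% = plate median of compound wells and 100% = probe without SIAE protein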
Target sequence (Q9HAT2 whole entry, looked up): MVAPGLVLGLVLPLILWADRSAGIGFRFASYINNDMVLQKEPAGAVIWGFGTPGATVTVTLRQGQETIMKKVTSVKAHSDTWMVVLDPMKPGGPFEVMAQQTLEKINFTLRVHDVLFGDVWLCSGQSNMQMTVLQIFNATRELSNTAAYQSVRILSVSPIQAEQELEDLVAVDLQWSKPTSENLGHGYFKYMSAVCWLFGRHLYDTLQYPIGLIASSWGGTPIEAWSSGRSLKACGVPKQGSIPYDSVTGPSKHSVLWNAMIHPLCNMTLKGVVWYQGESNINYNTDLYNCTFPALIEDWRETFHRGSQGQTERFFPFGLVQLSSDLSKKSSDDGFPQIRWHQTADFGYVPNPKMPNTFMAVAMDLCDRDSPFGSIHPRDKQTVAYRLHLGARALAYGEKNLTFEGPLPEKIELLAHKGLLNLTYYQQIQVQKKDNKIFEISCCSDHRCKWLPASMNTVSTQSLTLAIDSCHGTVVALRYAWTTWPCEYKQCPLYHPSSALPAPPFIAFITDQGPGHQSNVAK
HTRA1 inhibitor: HTRA1 (human) protease inhibition; 0.5% of 340,000 active; recombinant HTRA1, FP-rhodamine activity-based probe, fluorescence polarization; Q92743; inhibition, % at 5.96 µM; in the data active means inhibition above about 36%;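 further: 0% = enzyme with DMSO and 100% = wells lacking enzyme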
HTRA1 conf: HTRA1 (human) inhibition, confirmation. recombinant HTRA1, FP-rhodamine activity-based probe, fluorescence polarization. inhibition, % at 5.96 µM. shares compounds with HTRA1 inhibitor. 66% of 1,600 active;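 active means mean inhibition over three repeats above a set limit taken from the earlier primary screen, cut at about 37% in these data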;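 further: 0% = HTRA1 with DMSO and 100% = wells lacking HTRA1; inhibitors block probe binding so polarization drops and inhibition rises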
Active calls of the source: *; / = not tested or not shown.

SMILES	PRMT1 FP inh	TCR-CD3 inh	PAD4 FP inh	ABHD4 inh	SIAE inh	HTRA1 inhibitor	HTRA1 conf
COc1ccc(-n2nnnc2SCC(=O)c2ccc(O)c(O)c2)cc1	-1.8	18.4	1.4	24.1	4.3	45.5*	61.3*
COc1ccccc1N=Nc1nc(-c2ccccc2)c(-c2ccccc2)[nH]1	-2.0	4.8	-1.4	-102.0	13.3	5.2	/
CC(C)NC(=O)N[C@H]1C[C@@H]2O[C@H](CO)CC[C@@H]2O[C@@H]1CCc1ccc(-c2ccc(F)cc2)cc1	0.1	/	/	-0.6	-1.7	/	/
COc1ccc(S[C@]2(C(=O)N3CCN(c4ncccn4)CC3)CC(=O)N(c3ccc(C#N)cc3)[C@@H]2c2ccc(OC)cc2)cc1	4.1	/	/	-13.5	-5.7	/	/
COC(=O)C1=C(C)NC(=O)/C1=C\c1cc(C)n(-c2cccc(C)c2)c1C	6.3	3.0	3.5	21.8	5.0	51.9*	38.2*
Cc1cc2c(N=O)c(NO)ccc2[nH]1	/	/	-5.3	/	/	40.2*	74.2*
O=C(CN1C(=O)C2CCCCN2C(=O)c2ccccc21)N1CCCC1 (stereo not given)	1.0	/	/	-2.8	-3.3	/	/
O=C1CCNc2cc3ccccc3cc21	/	/	-13.7	/	/	40.8*	14.0
CN(CC(=O)Nc1ccccc1Cl)C(=O)CSc1nc2ccccc2s1	-1.8	13.0	-4.6	-0.1	3.1	-6.2	/
Cc1ccc(C)c(N(CC(=O)NC2CCCC2)C(=O)CCC(=O)Nc2nccs2)c1	-1.7	-0.6	-6.3	0.3	-68.3	0.3	/
Cc1cc(C(=O)N/N=C/c2ccc([N+](=O)[O-])s2)c2ccccc2n1	5.6	3.0	-5.2	16.3	14.9	46.7*	28.6
COC(=O)[C@]12C[C@H](CC(=O)N3CCCC3)C(=O)N(Cc3ccco3)C1=C[C@H](C1CCCC1)O[C@@H]2C	-3.2	/	/	5.9	2.0	/	/
O=C(CCNS(=O)(=O)c1ccccc1)NNC(=O)c1csc(N2CCOCC2)n1	0.2	0.4	-0.4	-0.9	4.6	1.4	/
Cc1ccc(N=Nc2ccc(O)c3ncccc23)cc1C	1.9	-1.5	-1.7	5.6	7.2	38.8*	82.2*
[O-]C(=C(C(=S)Nc1cccc2ccccc12)[n+]1ccccc1)c1ccc2c(c1)OCCO2	/	/	/	/	/	7.1	/
Cc1cccc(NC(=O)Oc2ccc(Cl)c3cccnc23)c1	1.3	-1.7	/	-0.6	10.6	53.6*	41.2*
COc1cc(/C=C(\C#N)C(=O)c2ccc(O)c(O)c2)cc(I)c1O	29.2*	23.1*	-31.8	-6.2	-9.8	41.0*	29.6
CC(=O)NC(C)c1cc(Cl)c2cccnc2c1O (stereo not given)	1.2	-0.8	-4.4	3.7	1.5	41.0*	51.5*
CCC(=O)NC(c1ccc(C)cc1)c1cc(Cl)c2cccnc2c1O (stereo not given)	/	/	-6.8	/	/	62.4*	76.1*
CSc1cccc(NC(=S)NN/C(=N/S(=O)(=O)c2ccccc2)N2CCCC2)c1	3.0	4.0	/	4.5	3.8	/	/
C/C(N=Nc1nc2ccccc2s1)=N\Nc1ccccc1O	-5.9	6.5	0.1	28.0	10.0	67.6*	73.6*
CCc1cc2c(nc1CC)CCCN2S(=O)(=O)c1ccc(C(F)(F)F)cc1	-3.8	-0.4	/	-3.0	4.3	/	/
Cc1cc(C)nc(Nc2ccc(N3CCCC3)cc2)n1	3.8	5.0	5.2	17.7	1.3	40.4*	40.1*
CCn1c(=O)c(C(=O)CN2c3ccccc3CC2C)c(N)n(Cc2ccccc2)c1=O (stereo not given)	3.1	-3.7	-4.1	10.5	4.0	37.8*	5.9
CCc1c(O)nc(SCC(=O)Nc2c(C)cccc2C)n(-c2ccc(F)cc2)c1=O	13.7	0.1	/	-0.8	-3.1	8.8	/
SMILES	PRMT1 FP inh	TCR-CD3 inh	PAD4 FP inh	ABHD4 inh	SIAE inh	HTRA1 inhibitor	HTRA1 conf
OCCN(Cc1ccccc1)Cc1cccc(F)c1	-1.5	5.0	0.8	6.0	4.9	-6.8	/
COc1cccc(/C=N/Nc2ncnc3scc(-c4ccccc4)c23)c1O	-2.3	3.5	-7.0	8.0	2.6	44.7*	1.6
C=CCN(CC#Cc1ccc(C(F)(F)F)cc1)Cc1ccc(OC)cc1OC	-3.4	/	/	-1.3	-5.1	/	/
CCCOc1ccc(N)cc1N	15.9	4.9	49.3*	22.2	15.2	55.5*	13.4
CC1=NN(c2ccc(C(=O)O)cc2)C(=O)/C1=C\c1ccc(OC(=O)c2cccs2)cc1	6.3	-3.1	4.7	12.2	-5.2	38.9*	7.0
COc1ccc(CCCC(=O)Nc2cc(C)ccc2OC)cc1	0.1	-9.2	1.2	-10.5	10.2	-5.5	/
CCCCN1C(=O)N2Cc3ccc(C)cc3C2CS1(=O)=O (stereo not given)	-1.4	/	/	3.3	-5.9	/	/
Cc1ccc(-n2c(SCC(=O)c3ccc(F)cc3)nnc2-c2cccnc2)cc1	-0.2	/	/	-0.7	0.4	/	/
Oc1ccc(CN2CCc3ccccc3C2)c2cccnc12	-7.8	1.9	-2.4	5.1	4.7	58.8*	65.0*
CN(CCOC(=O)c1cc2ccccc2o1)C1CN(Cc2cn(Cc3ccc([N+](=O)[O-])cc3)nn2)S(=O)(=O)C1 (stereo not given)	-4.8	/	/	-3.4	-6.3	/	/
Clc1cc2cccnc2c2ccccc12	4.8	-8.0	1.0	7.3	-0.3	-1.7	/
Cc1cc(C)cc(-n2c(C)c3c(C)nnc(C)c3c2C)c1	2.5	4.7	-7.9	-5.5	3.8	40.2*	12.4
CCOc1ccc2nc3cc(N=Nc4ccc(N)nc4N)ccc3c(N)c2c1	/	/	/	/	/	46.9*	69.9*
Cc1c(NC(=O)CN2CCN(c3ccc([N+](=O)[O-])cc3)CC2)c(=O)n(-c2ccccc2)n1C	-0.4	-2.5	-1.5	1.1	-2.0	-4.4	/
COc1ccc(Oc2c(-c3cccs3)cnn(-c3ccc(C)cc3)c2=O)cc1	2.4	/	/	-2.0	7.9	/	/
O=C(O)C1=C2C(=O)Nc3cccc(c32)C2(C1)C(=O)Nc1ccccc12 (stereo not given)	16.8	0.1	/	32.9*	8.6	36.9*	11.9
Nc1nc(-c2ccccn2)nc(N)c1Cc1ccc(Cl)cc1Cl	-0.1	-4.2	-6.9	7.6	-10.2	38.7*	35.5
COC(=O)[C@]12C[C@H](CC(=O)N3CCSCC3)C(=O)N(Cc3ccccc3)C1=C[C@H](C(C)C)O[C@@H]2C1CC1	2.8	0.4	/	-2.1	1.3	/	/
CC(C)c1[nH]nc2c1C(c1cccc(OC(=O)N3CCOCC3)c1)C(C#N)=C(N)O2 (stereo not given)	0.4	-5.0	-4.5	-4.9	4.6	5.4	/
COc1ccc(OC)c(C(C)NS(=O)(=O)c2cccs2)c1 (stereo not given)	6.0	-6.0	-4.4	7.7	3.6	14.5	/
O=C(CCn1nnc(-c2cccs2)n1)N1CCOCC1	3.2	/	/	-1.1	4.1	/	/
COc1ccc(C(=O)N/N=C/c2c[nH]c3ccccc23)cc1	5.2	1.3	-3.7	-3.4	0.1	0.4	/

From PubChem BioAssay
